{"source": "ChEMBL document CHEMBL5096174", "about": "“The Natural Alkaloid Berberine Can Reduce the Number of Pseudomonas aeruginosa Tolerant Cells” (2021)", "key": {"[1]": {"tested_on": "Pseudomonas aeruginosa", "assay": "Bactericidal activity against wild type Pseudomonas aeruginosa K767 assessed as increase in biofilm production at 80 ug/ml incubated overnight by crystal voilet staining based analysis relative to control", "type": "functional", "conditions": "dose 80 µg/ml", "summary_of_the_method": "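Biofilms grown overnight at 37 °C in flat-bottom microtiter plates in LB with or without berberine 80 µg/mL. Planktonic OD600 recorded; washed sessile phase stained 15 min with 1% crystal violet, dye taken up in 96% ethanol, OD570 read. Output is OD570/OD600. Run in triplicate.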"}, "[2]": {"assay": "Inhibition of efflux pump in wild type Pseudomonas aeruginosa K767 assessed as fold reduction in CFU count in presence of tobramycin incubated for 24 hrs by ethidium bromide efflux assay relative to tobramycin alone", "conditions": "in the assay text read “by planktonic persistence assay” for “by ethidium bromide efflux assay”", "summary_of_the_method": "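Stationary-phase overnight LB cultures (37 °C) exposed to tobramycin 20xMIC alone or with berberine 80 µg/mL for 24 h at 37 °C. At 0, 7 and 24 h, aliquots PBS-washed, 10-fold serially diluted, plated on antibiotic-free CLED agar. CFU counted after 24 h at 37 °C. Biological duplicate.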"}, "[3]": {"tested_on": "Pseudomonas aeruginosa", "assay": "Bactericidal activity against Pseudomonas aeruginosa K1525 mexY mutant assessed as increase in biofilm production at 80 ug/ml incubated overnight by crystal voilet staining based analysis relative to control", "type": "functional", "conditions": "dose 80 µg/ml", "summary_of_the_method": "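Biofilms grown overnight at 37 °C in LB with or without berberine 80 µg/mL in flat-bottom microtiter wells. Planktonic phase removed and its OD600 read. Sessile phase washed with water, stained with 1% crystal violet for 15 min, washed, solubilised in 96% ethanol and read at OD570. Values normalised as OD570/OD600. Triplicate.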"}, "[4]": {"tested_on": "Pseudomonas aeruginosa", "assay": "Antibacterial activity against cystic fibrosis isolate Pseudomonas aeruginosa C25 assessed as fold reduction in MIC in presence of berberine by broth microdilution method", "type": "functional", "summary_of_the_method": "(§1)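 Tobramycin MIC was determined without and with berberine 80 µg/mL by CLSI broth microdilution. The combination was called synergistic when the MIC with berberine was ≥4 times lower than with tobramycin alone.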"}, "[5]": {"tested_on": "Pseudomonas aeruginosa", "assay": "Antibacterial activity against Pseudomonas aeruginosa NC10 cystic fibrosis assessed as tobramycin MIC in presence of berberine", "type": "functional", "summary_of_the_method": "(§2)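 Tobramycin MIC by CLSI broth microdilution in the presence of berberine 80 µg/mL.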"}, "[6]": {"tested_on": "Pseudomonas aeruginosa", "assay": "Antibacterial activity against cystic fibrosis isolate Pseudomonas aeruginosa AR48 assessed as fold reduction in MIC in presence of berberine by broth microdilution method", "type": "functional", "summary_of_the_method": "as §1"}, "[7]": {"tested_on": "Pseudomonas aeruginosa", "assay": "Antibacterial activity against Pseudomonas aeruginosa K1525 mexY mutant assessed as reduction in bacterial growth rate in presence of berberine", "type": "functional, organism-based", "summary_of_the_method": "(§3)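 Overnight LB cultures diluted to OD600 0.1 and shaken at 140 rpm, 37 °C, for 24 h with or without berberine 80 µg/mL. OD600 read at 2, 4, 6, 8 and 24 h. Biological triplicates.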"}, "[8]": {"tested_on": "Pseudomonas aeruginosa", "assay": "Antibacterial activity against clinical isolate Pseudomonas aeruginosa C84 assessed as fold reduction in MIC in presence of berberine by broth microdilution method", "type": "functional", "summary_of_the_method": "as §1"}, "[9]": {"tested_on": "Pseudomonas aeruginosa", "assay": "Antibacterial activity against clinical isolate Pseudomonas aeruginosa C59 assessed as fold reduction in MIC in presence of berberine by broth microdilution method", "type": "functional", "summary_of_the_method": "as §1"}, "[10]": {"tested_on": "Pseudomonas aeruginosa", "assay": "Antibacterial activity against Pseudomonas aeruginosa NC02 cystic fibrosis assessed as reduction in bacterial growth", "type": "functional"}, "[11]": {"tested_on": "Pseudomonas aeruginosa", "assay": "Antibacterial activity against Pseudomonas aeruginosa C61 assessed as log reduction of bacterial population measured after 24 hrs", "type": "functional", "summary_of_the_method": "(§4)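 Overnight LB cultures at 37 °C were exposed to tobramycin 20xMIC, alone or with berberine 80 µg/mL, for 24 h at 37 °C. Aliquots were PBS-washed, serially 10-fold diluted and plated on antibiotic-free CLED agar. CFUs were counted after 24 h at 37 °C, before exposure (T0) and at T24. Biological duplicates.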"}, "[12]": {"tested_on": "Pseudomonas aeruginosa", "assay": "Antibacterial activity against cystic fibrosis isolate Pseudomonas aeruginosa NC06 assessed as fold reduction in MIC in presence of berberine by broth microdilution method", "type": "functional", "summary_of_the_method": "as §1"}, "[13]": {"tested_on": "Pseudomonas aeruginosa", "assay": "Antibacterial activity against clinical isolate Pseudomonas aeruginosa C54 assessed as fold reduction in MIC in presence of berberine by broth microdilution method", "type": "functional", "summary_of_the_method": "as §1"}, "[14]": {"tested_on": "Pseudomonas aeruginosa", "assay": "Antibacterial activity against cystic fibrosis isolate Pseudomonas aeruginosa NC06 assessed as reduction in tolerant cell in presence of berberine by broth microdilution method", "type": "functional", "summary_of_the_method": "as §4"}, "[15]": {"tested_on": "Pseudomonas aeruginosa", "assay": "Antibacterial activity against Pseudomonas aeruginosa NC10 cystic fibrosis assessed as reduction in bacterial growth", "type": "functional"}, "[16]": {"tested_on": "Pseudomonas aeruginosa", "assay": "Antibacterial activity against Pseudomonas aeruginosa NC06 cystic fibrosis assessed as reduction in bacterial growth", "type": "functional"}, "[17]": {"tested_on": "Pseudomonas aeruginosa", "assay": "Antibacterial activity against cystic fibrosis isolate Pseudomonas aeruginosa C25 assessed as log reduction in tolerant cell in presence of berberine by broth microdilution method", "type": "functional", "summary_of_the_method": "as §4"}, "[18]": {"tested_on": "Pseudomonas aeruginosa", "assay": "Antibacterial activity against Pseudomonas aeruginosa NC04 cystic fibrosis assessed as tobramycin MIC in presence of berberine", "type": "functional", "summary_of_the_method": "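Broth microdilution per CLSI; tobramycin MIC determined with berberine present at 80 µg/mL. Synergy defined as MIC in presence of berberine ≥4 times lower than tobramycin alone.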"}, "[19]": {"tested_on": "Pseudomonas aeruginosa", "assay": "Antibacterial activity against cystic fibrosis isolate Pseudomonas aeruginosa C30 assessed as log reduction in tolerant cell in presence of berberine by broth microdilution method", "type": "functional", "summary_of_the_method": "as §4"}, "[20]": {"tested_on": "Pseudomonas aeruginosa", "assay": "Bactericidal activity against Pseudomonas aeruginosa K1525 mexY mutant assessed as reduction in log increase in tolerant cells at 1000 times MIC measured after 24 hrs", "type": "functional", "summary_of_the_method": "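Biofilms were grown overnight in LB in 35 mm dishes at 37 °C, then held 24 h at 37 °C in LB with tobramycin 1000xMIC, alone or with berberine 80 or 320 µg/mL. Biofilms were detached mechanically at T0 and T24, resuspended in PBS, 10-fold diluted and plated on CLED agar, and CFUs were counted after 24 h at 37 °C. Biological triplicates.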"}, "[21]": {"tested_on": "Pseudomonas aeruginosa", "assay": "Antibacterial activity against Pseudomonas aeruginosa NC01 cystic fibrosis assessed as tobramycin MIC in presence of berberine", "type": "functional", "summary_of_the_method": "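Broth microdilution per CLSI guidelines, tobramycin MIC determined in presence of berberine 80 μg/mL; strains grown in LB. Combination considered synergistic when MIC with berberine was ≥4 times lower than tobramycin alone.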"}, "[22]": {"tested_on": "Pseudomonas aeruginosa", "assay": "Antibacterial activity against Pseudomonas aeruginosa NC06 cystic fibrosis assessed as tobramycin MIC in presence of berberine", "type": "functional", "summary_of_the_method": "as §2"}, "[23]": {"tested_on": "Pseudomonas aeruginosa", "assay": "Antibacterial activity against Pseudomonas aeruginosa NC04 cystic fibrosis assessed as reduction in bacterial growth", "type": "functional"}, "[24]": {"tested_on": "Pseudomonas aeruginosa", "assay": "Bactericidal activity against Pseudomonas aeruginosa K1525 mexY mutant persisters assessed as reduction in CFU at 20 times MIC incubated for 24 hrs by planktonic persistance assay", "type": "functional", "summary_of_the_method": "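Stationary-phase (overnight, LB, 37 °C) cultures exposed to tobramycin 20xMIC with or without berberine 80 µg/mL for 24 h at 37 °C. Aliquots taken before exposure and at 24 h, PBS-washed, serially 10-fold diluted and plated on antibiotic-free CLED agar. Surviving CFU counted after 24 h at 37 °C. Biological duplicate.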"}, "[25]": {"tested_on": "Pseudomonas aeruginosa", "assay": "Antibacterial activity against clinical isolate Pseudomonas aeruginosa C84 assessed as log reduction in tolerant cell in presence of berberine by broth microdilution method", "type": "functional", "summary_of_the_method": "as §4"}, "[26]": {"tested_on": "Pseudomonas aeruginosa", "assay": "Antibacterial activity against clinical isolate Pseudomonas aeruginosa C54 assessed as log reduction in tolerant cell in presence of berberine by broth microdilution method", "type": "functional", "summary_of_the_method": "as §4"}, "[27]": {"tested_on": "Pseudomonas aeruginosa", "assay": "Antibacterial activity against Pseudomonas aeruginosa NC01 cystic fibrosis assessed as reduction in bacterial growth", "type": "functional"}, "[28]": {"tested_on": "Pseudomonas aeruginosa", "assay": "Antibacterial activity against wild type Pseudomonas aeruginosa K767 assessed as reduction in bacterial growth rate in presence of berberine", "type": "functional, organism-based", "summary_of_the_method": "as §3"}, "[29]": {"tested_on": "Pseudomonas aeruginosa", "assay": "Antibacterial activity against Pseudomonas aeruginosa NC02 cystic fibrosis assessed as tobramycin MIC in presence of berberine", "type": "functional", "summary_of_the_method": "as §2"}, "[30]": {"tested_on": "Pseudomonas aeruginosa", "assay": "Bactericidal activity against wild type Pseudomonas aeruginosa K767 persisters assessed as reduction in CFU at 20 times MIC incubated for 24 hrs by planktonic persistance assay", "type": "functional", "summary_of_the_method": "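Stationary-phase overnight LB cultures at 37 °C were exposed to tobramycin 20xMIC, alone or with berberine 80 µg/mL, for 24 h at 37 °C. At 0, 7 and 24 h, aliquots were PBS-washed, 10-fold diluted and plated on antibiotic-free CLED agar, and survivor CFUs were counted after 24 h at 37 °C. Mean of two biological replicates ± SD.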"}}, "note": "The source made the active and inactive calls."}
{"compound": "COc1ccc2cc3[n+](cc2c1OC)CCc1cc2c(cc1-3)OCO2", "note": "[BERBERINE]", "values": [{"measurement": "Activity", "setting": "[1]", "value": 100, "unit": "%"}, {"measurement": "fold change (FC)", "setting": "[2]", "value": 10}, {"measurement": "Activity", "setting": "[3]", "value": 50, "unit": "%"}]}
{"compound": "NC[C@H]1O[C@H](O[C@H]2[C@H](O)[C@@H](O[C@H]3O[C@H](CO)[C@@H](O)[C@H](N)[C@H]3O)[C@H](N)C[C@@H]2N)[C@H](N)C[C@@H]1O", "note": "[TOBRAMYCIN]", "values": [{"measurement": "fold change (FC)", "setting": "[4]", "value": 16}, {"measurement": "MIC", "setting": "[5]", "value": 0.25, "unit": "µg/mL"}, {"measurement": "fold change (FC)", "setting": "[6]", "value": 4}, {"measurement": "Activity", "setting": "[7]", "value": "Active"}, {"measurement": "fold change (FC)", "setting": "[8]", "value": 4}, {"measurement": "fold change (FC)", "setting": "[9]", "value": 2}, {"measurement": "MIC", "setting": "[10]", "value": 32, "unit": "µg/mL"}, {"measurement": "log(activity)", "setting": "[11]", "value": 1}, {"measurement": "fold change (FC)", "setting": "[12]", "value": 4}, {"measurement": "fold change (FC)", "setting": "[13]", "value": 2}, {"measurement": "log(activity)", "setting": "[14]", "value": 2}, {"measurement": "MIC", "setting": "[15]", "value": 1, "unit": "µg/mL"}, {"measurement": "MIC", "setting": "[16]", "value": 2, "unit": "µg/mL"}, {"measurement": "log(activity)", "setting": "[17]", "value": 2.5}, {"measurement": "MIC", "setting": "[18]", "value": "< 0.125", "unit": "µg/mL"}, {"measurement": "log(activity)", "setting": "[19]", "value": 3}, {"measurement": "log(activity)", "setting": "[20]", "value": 3}, {"measurement": "MIC", "setting": "[21]", "value": 8, "unit": "µg/mL"}, {"measurement": "MIC", "setting": "[22]", "value": 0.5, "unit": "µg/mL"}, {"measurement": "MIC", "setting": "[23]", "value": 0.5, "unit": "µg/mL"}, {"measurement": "Activity", "setting": "[24]", "value": 250000, "unit": "CFU/ml"}, {"measurement": "log(activity)", "setting": "[25]", "value": 0.5}, {"measurement": "log(activity)", "setting": "[26]", "value": 1.5}, {"measurement": "MIC", "setting": "[27]", "value": 16, "unit": "µg/mL"}, {"measurement": "Activity", "setting": "[28]", "value": "Active"}, {"measurement": "MIC", "setting": "[29]", "value": 16, "unit": "µg/mL"}, {"measurement": "log(activity)", "setting": "[30]", "value": "4.11e+07"}]}
